procasp7 counter: counter-screen: procaspase-7 (human) activation | activation, % at 8.5 µM | 0.093% of 330,000 active | recombinant procaspase-7, Ac-DEVD-pNA absorbance 405 nm; D23A/D198A/D206A triple mutant, cannot self-cleave; scale: DMSO 0, 5 µM enzyme 100 | P55210;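 active = percent activation above the screen-wide mean plus 3 SD, cut at about 25% in these data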
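Assay system: Uncleavable procaspase-7 mutant enzyme; Input: 2 µM procaspase-7 mutant as dispensed; Also added: DEVD-pNA substrate; Medium: Zinc-free HEPES pH 7.4 with 300 mM NaCl, 0.01% Triton X-100; Timing: 1 h compound preincubation, 2 h substrate cleavage, 25 °C; Measured by: Epi-absorbance of released pNA at 405 nm, two timepoints.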
FXN GAA850 act: increases GAA850 frataxin promoter reporter activity. HEK293 lucGAA850 FXN promoter luciferase reporter, 24 h; percent of 10 µM SAHA response. activation, % at 6 µM. 0.56% of 360,000 active. AID 540364;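 active = activation above the average of all compounds screened plus 3 SD, cutoff fixed separately per campaign, cut at about 7.5% in these data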
Lipid droplet: modulators of hepatic lipid droplet formation; AML12 mouse hepatocytes, oleate lipid droplets, BODIPY imaging; inhibition, % at 6.5 µM; 0.4% of 240,000 active;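 active = lipid droplet intensity inhibited by at least 50%, with more than 500 cells counted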
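System: AML12 hepatocytes (mouse). Probe or stimulus: oleic acid at 100 µM to induce lipid droplet formation. Times: overnight treatment with compound plus oleate. Detection: Image-based BODIPY and DAPI two-channel analysis. Evaluation: percent inhibition of filter-corrected integrated lipid droplet intensity per well.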
pCIP destab: lowers stability of the mouse p/CIP coactivator protein; F442A p/CIP-EGFP cells, EGFP fluorescence, 16 h; decrease of EGFP signal, % at 10 µM; 0.01% of 290,000 active; AID 1984;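 active = EGFP signal decrease of at least 30% at 10 µM or well 3 SD below plate mean, unless failing retest; inactive = the rest, including hits failing retest or dose response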
Rce1 inhib: blocks yeast Ras-converting enzyme. Q03530. yeast membranes, quenched prenylated peptide cleavage fluorescence. calls only. 0.27% of 290,000 active. AID 2563;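 active = fall in fluorescence gain of 50% or more versus controls, with final raw signal at or below 3038400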
Target sequence (Q03530 whole entry, looked up): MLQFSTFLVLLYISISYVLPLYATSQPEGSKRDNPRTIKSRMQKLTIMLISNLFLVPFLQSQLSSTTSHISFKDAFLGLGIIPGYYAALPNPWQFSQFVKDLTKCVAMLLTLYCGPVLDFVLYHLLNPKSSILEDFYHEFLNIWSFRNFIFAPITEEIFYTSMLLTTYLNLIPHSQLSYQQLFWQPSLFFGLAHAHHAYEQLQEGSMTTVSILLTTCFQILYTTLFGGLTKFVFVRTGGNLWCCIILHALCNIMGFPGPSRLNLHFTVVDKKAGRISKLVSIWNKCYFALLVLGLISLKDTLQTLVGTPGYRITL
proCasp3 act: activates human procaspase-3 | P42574 | recombinant procaspase-3 D3A, Ac-DEVD-pNA absorbance 405 nm | activation, % at 8.5 µM | 0.11% of 330,000 active;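 active = activation above the mean of all tested compounds plus 3 SD, cut at about 21% in these data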
Target sequence (P42574 whole entry D9A/D28A/D175A): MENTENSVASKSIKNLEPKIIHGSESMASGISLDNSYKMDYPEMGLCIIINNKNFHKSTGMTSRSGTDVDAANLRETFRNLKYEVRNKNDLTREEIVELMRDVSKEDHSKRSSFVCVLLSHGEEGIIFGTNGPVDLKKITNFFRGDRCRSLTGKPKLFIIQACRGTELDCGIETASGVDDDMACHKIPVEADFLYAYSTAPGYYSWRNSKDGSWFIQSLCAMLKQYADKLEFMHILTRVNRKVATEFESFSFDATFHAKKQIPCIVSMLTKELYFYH
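Compound: 8.5 µM single point, 0.8% DMSO / Material: Autoprocessing-dead procaspase-3 D3A mutant enzyme / Timing: 1 h preincubation plus 2 h reaction at 25 °C / Medium: Zinc-free HEPES/NaCl buffer with 0.01% Triton X-100 at pH 7.4 / Technique: 405 nm absorbance of p-nitroaniline, reads at 0 and 120 min / Repeats: one well per compound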
Hep lipid conf: confirmation of inhibitors of hepatic lipid droplet formation; AID 463183; shares compounds with Lipid droplet; AML12 mouse hepatocytes, BODIPY lipid droplet imaging; droplets induced with 100 µM oleic acid; inhibition, % at 5.2 µM; 65% of 870 active;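 active = inhibition of lipid droplet metric at least 50%, with more than 300 cells in each of four replicates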
AML12 cytotox: counter-screen for cytotoxicity in AML12 mouse hepatocytes; shares compounds with Lipid droplet; DAPI nuclear morphology cytotoxicity imaging; stronger effect = higher value; cells fed 100 µM oleate overnight; z-score at 5 µM; 3% of 870 active; AID 463200; in the data active = z-score above about 6.3;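 note: compound exposure lasted overnight at 37 °C before fixation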
AML12 tox ATP: confirmation of cytotoxicity in AML12 mouse hepatocytes; shares compounds with Lipid droplet; AML12 mouse hepatocyte viability, ATP luminescence; cells loaded with 100 µM oleic acid; cytotoxicity, % at 50 µM; 530 tested, under 10 active; AID 463219;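 active = cytotoxicity above 50% in each of four replicates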;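 note: compound exposure lasted overnight at 37 °C before the ATP read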
Of the large screens only hits and unclear results are named; the others gave an inactive call (follow-up assays come after a bar, where shown); ! = not confirmed by another sample. In the library only some 1.2% were active in any assay of this set; here they are far more common.

O=C(Nc1cccc(Br)c1)c1cccc(OC(=S)N2CCOCC2)c1	Lipid droplet 59 (no result: Rce1 inhib) | Hep lipid conf 95 | AML12 cytotox inactive | AML12 tox ATP inactive
CCOc1ccc(CCNC(=O)C2CCN(S(=O)(=O)N3CCOCC3)CC2)cc1OCC	none (no result: Lipid droplet)
O=C(NCCOc1ccccc1)C1CCC(=O)N(CCCN2CCOCC2)C1 (centres undefined)	none
O=C(CSc1nc2ccccc2nc1N1CCCC1)Nc1ccc(Cl)cc1	none
CC(C)CCOc1ccc(C(=O)NCC(c2ccco2)N(C)C)cc1 (centres undefined)	Lipid droplet 54 | Hep lipid conf inactive | AML12 cytotox inactive
COc1ccc(CCNC(=O)c2ccc(CNc3nc(=S)[nH]c4ccccc34)cc2)cc1OC	Lipid droplet 52 | Hep lipid conf 101 | AML12 cytotox inactive | AML12 tox ATP inactive
CCOc1ccc(CCNC(=O)CCc2nnc3ccc(N4CCCCC4)nn23)cc1OCC	Lipid droplet 86 | Hep lipid conf 109 | AML12 cytotox inactive | AML12 tox ATP inactive
Cc1ccc(NC(=O)Nc2ccc3c(c2)CCC3)cc1C	none
CCC(=NOCc1ccccc1)C(=O)NNS(=O)(=O)c1ccc(C)cc1	none (no result: procasp7 counter, Lipid droplet, pCIP destab, Rce1 inhib, proCasp3 act)
COc1ccc(OC)c(CCNC(=O)CCc2cn(C)c3ccccc23)c1	none
COc1ccc(C(=S)N2CCOCC2)cc1OC(=O)c1ccc([N+](=O)[O-])cc1[N+](=O)[O-]	none
C/C(=N\N=C(/N)c1nonc1N)c1ccc2c(c1)OCO2	Lipid droplet 66.0 | Hep lipid conf inactive | AML12 cytotox inactive
CCOCCC(=O)Nc1ccc2c(c1)c(=O)n(C)n2CC=C(C)C	none (no result: procasp7 counter, Lipid droplet, pCIP destab, Rce1 inhib, proCasp3 act)
N#Cc1cccc(NC(=O)CSc2nnc(C3CC3)n2C2CC2)c1	none (no result: Lipid droplet, pCIP destab, Rce1 inhib)
CC1(C(=O)NS(=O)(=O)c2cccc(Cl)c2)CCN1C(=O)c1ccccc1CCc1ccccc1 (centres undefined)	none (no result: procasp7 counter, Lipid droplet, pCIP destab, Rce1 inhib, proCasp3 act)
CC1CCN(C2=C(NS(=O)(=O)c3ccc(Br)cc3)C(=O)c3ccccc3C2=O)CC1	Lipid droplet 60 | Hep lipid conf 114 | AML12 cytotox inactive | AML12 tox ATP inactive
COc1ccc(C)cc1S(=O)(=O)N(CC(=O)O)c1ccc(C)cc1	Lipid droplet 53 | Hep lipid conf inactive | AML12 cytotox inactive
Cc1cc(NC(=O)c2ccc(Cl)cc2)cc(C)c1OCC(=O)N1CCOCC1	none
Cc1ccc(Cn2nc(C)c(NC(=O)C3(C)CC3(Br)Br)c2C)cc1 (centres undefined)	Lipid droplet 64.0 (no result: Rce1 inhib) | Hep lipid conf 67.7 | AML12 cytotox inactive | AML12 tox ATP inactive
COc1cc(NC(=O)c2oc3ccccc3c2C)ccc1NC(=O)c1ccco1	Lipid droplet 102.0 | Hep lipid conf 110.6 | AML12 cytotox inactive | AML12 tox ATP inactive
O=C1OC(=O)c2cc([N+](=O)[O-])ccc21	none (no result: Lipid droplet, pCIP destab, Rce1 inhib)
CC(=O)c1cccc(N2C(=O)CC(N3CCN(S(=O)(=O)c4ccc(Cl)cc4)CC3)C2=O)c1 (centres undefined)	none (no result: Lipid droplet, pCIP destab, Rce1 inhib)
COc1ccccc1Nc1ccc(NS(=O)(=O)c2ccc(C(C)=O)cc2)cc1	Lipid droplet 99 | Hep lipid conf 94 | AML12 cytotox inactive
COc1ccc(CCNC(=O)c2cc(-c3ccccc3)c(N3CCOCC3)s2)c(OC)c1OC	Lipid droplet 96 | Hep lipid conf 107 | AML12 cytotox inactive | AML12 tox ATP inactive
O=C(CN1C(=O)NC2(CCOc3ccccc32)C1=O)c1ccc(Br)cc1 (centres undefined)	Lipid droplet 66 (no result: Rce1 inhib) | Hep lipid conf 102 | AML12 cytotox inactive | AML12 tox ATP inactive
Cc1ccc(NC(=O)CN(C)S(=O)(=O)c2cccs2)c(Br)c1	Lipid droplet 63 (no result: Rce1 inhib) | Hep lipid conf inactive | AML12 cytotox inactive
Cc1ccc(NC(=O)N2CCC(C(=O)c3ccc(F)cc3)CC2)cc1	Lipid droplet 83 | Hep lipid conf 96 | AML12 cytotox inactive | AML12 tox ATP inactive
N/C(=N/O)c1nc(N2CCCC2)nc(N(c2ccccc2)c2ccccc2)n1	Lipid droplet 64.9 | Hep lipid conf 107.1 | AML12 cytotox inactive | AML12 tox ATP inactive
COc1ccc(CCNC(=O)CCc2cn(C)c3ccccc23)c(OC)c1OC	Lipid droplet 86 | Hep lipid conf 99 | AML12 cytotox inactive
COc1ccccc1OCC(=O)Nc1oc(-c2ccccc2)c(-c2ccccc2)c1C#N	none (no result: Rce1 inhib)
O=C(OCc1ccc([N+](=O)[O-])cc1)c1ccc(N2CCCC2)c([N+](=O)[O-])c1	none
CCOC(=O)c1cc(CC)sc1NC(=O)C1CC(=O)NN1Cc1ccccc1 (centres undefined)	Lipid droplet 82.4 | Hep lipid conf 109.6 | AML12 cytotox inactive | AML12 tox ATP inactive
COc1ccc(C=C(NC(=O)c2ccccc2)C(=O)O)cc1OC	none (no result: procasp7 counter, Lipid droplet, pCIP destab, Rce1 inhib, proCasp3 act)
CCOc1cc(CNC(=O)CCCn2c(=O)c3cccn3c3cccnc32)cc(OCC)c1OCC	Lipid droplet 92 | Hep lipid conf 107 | AML12 cytotox inactive | AML12 tox ATP inactive
O=C(NCCc1cccnc1)c1cc(COc2ccc(F)cc2F)on1	Lipid droplet 95 | Hep lipid conf inactive | AML12 cytotox inactive
CC1C(=O)OC2C1CCC1(C)C3(C)C(=O)C=CC213 (centres undefined)	none (no result: procasp7 counter, Lipid droplet, pCIP destab, Rce1 inhib, proCasp3 act)
COc1ccc(CC(=O)Nc2oc(-c3ccccc3)c(-c3ccccc3)c2C#N)cc1OC	Lipid droplet 97 | Hep lipid conf 110 | AML12 cytotox inactive | AML12 tox ATP inactive
Cc1cc(C)cc(C(O)c2ncc(-c3ccccc3Cl)[nH]2)c1 (centres undefined)	none (no result: procasp7 counter, Lipid droplet, pCIP destab, Rce1 inhib, proCasp3 act)
CC1(Oc2ccccc2-c2ccno2)CCN(Cc2csc3ccccc23)C1 (centres undefined)	none (no result: procasp7 counter, Lipid droplet, pCIP destab, Rce1 inhib, proCasp3 act)
CCCCc1ccc(NC(=O)CC(C)=O)cc1	none (no result: Lipid droplet, Rce1 inhib)
CCN(C[C@H]1N[C@@](Cc2ccccc2)(C(=O)OC)[C@H]2C(=O)N(Cc3ccccc3)C(=O)[C@@H]12)C(=O)Nc1ccc(C)cc1	none (no result: Lipid droplet, pCIP destab, Rce1 inhib)
CC1(NC(=O)CSc2nnc(-c3c[nH]c4ccccc34)n2C2CC2)CCS(=O)(=O)C1 (centres undefined)	none (no result: Lipid droplet, pCIP destab, Rce1 inhib)
CC1(C(=O)Nc2cccc(C#N)c2)CCN1C(=O)c1ccccc1CCc1ccccc1 (centres undefined)	none (no result: procasp7 counter, Lipid droplet, pCIP destab, Rce1 inhib, proCasp3 act)
CCOC(=O)C1(C)CCN1C(=O)Cc1ccc(OC)cc1 (centres undefined)	none (no result: procasp7 counter, Lipid droplet, pCIP destab, Rce1 inhib, proCasp3 act)
COC(=O)c1cc(CSc2nc3ccccc3c(=O)n2C)oc1C	none
O=C(Nc1cccc2[nH]c([C@H]3C[C@H](O)[C@@H](CO)O3)nc12)NC(c1ccccc1)c1ccccc1	none (no result: procasp7 counter, Lipid droplet, pCIP destab, Rce1 inhib, proCasp3 act)
